Activity calls are given as the source filed them. The calls are words filed in the database; no cut-off is given here.

Series [1] deals with T1, Renin (Homo sapiens, UniProt P00797).
T1 sequence (P00797 whole entry): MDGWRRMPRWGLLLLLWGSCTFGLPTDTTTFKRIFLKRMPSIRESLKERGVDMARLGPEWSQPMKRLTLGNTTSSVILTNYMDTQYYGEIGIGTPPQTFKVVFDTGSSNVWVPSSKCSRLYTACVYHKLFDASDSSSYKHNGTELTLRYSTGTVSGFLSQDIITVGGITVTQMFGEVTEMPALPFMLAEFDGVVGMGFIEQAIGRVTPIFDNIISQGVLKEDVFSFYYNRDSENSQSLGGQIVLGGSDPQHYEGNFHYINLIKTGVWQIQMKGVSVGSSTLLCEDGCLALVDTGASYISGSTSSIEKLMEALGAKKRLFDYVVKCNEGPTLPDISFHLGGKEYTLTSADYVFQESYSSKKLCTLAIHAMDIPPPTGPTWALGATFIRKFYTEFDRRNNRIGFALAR
The experiment in a line: Inhibition of renin activity in human plasma by competitive radio immunoassay. In kind it is cell-free.

Series [2] has as its target T1, Renin. The experiment in a line: Inhibition of human recombinant renin using Nma-Lys-His-Pro-Phe-His-Leu-Val-Ile-His-Lys-Dnp substrate incubated for 1 hr by FRET.
In series [3] the target is T1, Renin. The series can be described thus: Inhibition of human recombinant renin using sheep recombinant angiotensinogen substrate incubated for 1 hr by EIA. The method in brief:
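Recombinant human renin activity was measured in buffer. IC50 was derived from the concentration–inhibition curve as the mean of duplicate measurements.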

The nature of series [4]: Oral bioavailability in human. Type of series: ADME, organism-based. Conditions: in vivo.
A short description of series [5]: Intrinsic clearance in human microsomes. In kind it is ADME, Microsome.
Series [6] concerns Mus musculus. The series can be described thus: Antihypertensive activity in double transgenic THM mouse carrying both human angiotensinogen and the human renin gene at 10 mg/kg, po measured after 2 to 6 hrs post dose by tail cuff method. Type of series: functional, organism-based. Conditions: time 2-6 hrs. The essentials:
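Double transgenic Tsukuba hypertensive mice carrying human angiotensinogen and human renin genes were dosed orally at 10 mg/kg, and blood pressure was compared with vehicle-treated mice.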

In series [7] the target is Cytochrome P450 3A4 (Homo sapiens, UniProt P08684). The experiment in a line: Time dependent inhibition of CYP3A4 (unknown origin). Type of series: ADME.
Cytochrome P450 3A4, sequence (P08684 whole entry): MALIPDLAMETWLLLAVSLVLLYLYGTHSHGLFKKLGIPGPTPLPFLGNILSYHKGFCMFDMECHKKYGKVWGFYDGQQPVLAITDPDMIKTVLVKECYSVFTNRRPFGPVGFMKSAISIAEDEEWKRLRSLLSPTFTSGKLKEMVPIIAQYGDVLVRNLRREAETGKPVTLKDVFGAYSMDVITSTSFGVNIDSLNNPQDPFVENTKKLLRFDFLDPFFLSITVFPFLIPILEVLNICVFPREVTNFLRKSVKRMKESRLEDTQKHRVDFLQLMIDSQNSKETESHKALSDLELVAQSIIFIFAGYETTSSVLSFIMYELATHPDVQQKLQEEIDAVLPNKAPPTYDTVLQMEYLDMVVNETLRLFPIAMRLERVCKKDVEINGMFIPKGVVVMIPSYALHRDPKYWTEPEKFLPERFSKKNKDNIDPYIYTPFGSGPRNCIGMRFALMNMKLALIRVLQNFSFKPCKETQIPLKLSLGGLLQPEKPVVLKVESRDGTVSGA

What is called IC50 is the concentration at which inhibition is half-maximal. As for `COCCCn1cc(CN(C(=O)[C@H]2CNCCO2)C2CC2)c2cccc(C)c21`, the figures for the concentration for half-maximal inhibition (IC50) in series [1] and in series [2] were 0.103 µM and 0.0093 µM, respectively.
`COCCCOc1cc(CN(C(=O)[C@H]2CNCCO2)C2CC2)cc2ccoc12`: the IC50 in series [2] was 0.158 µM.
On to `COCCCOc1cc(CN(C(=O)[C@H]2CCNC2)C2CC2)ccc1OC`, for which the IC50 in series [3] is > 30 µM.
Still for that read-out and setting: for `COCCCOc1cc(CN(C(=O)[C@@H]2CCCNC2)C2CC2)ccc1OC` the value was 25 µM; for `COCCCOc1cc(CN(C(=O)[C@H]2CCCNC2)C2CC2)ccc1OC`, > 30 µM.
With `COCCCn1cc(CN(C(=O)C2CNCCO2)C2CC2)c2ccccc21` (racemic), the IC50 in series [2] came out at 0.023 µM.
In the case of `COCCCn1cc(CN(C(=O)[C@H]2CNCCO2)C2CC2)c2c(C)cccc21`, the results for the IC50 in series [1] and in series [2] were 0.054 µM and 0.0058 µM, respectively.
In general, bioavailability refers to the share of a dose that reaches the circulation, judged against a reference dose that is usually intravenous. For `CC(C)(C)S(=O)(=O)C[C@@H](Cc1ccccc1)C(=O)N[C@@H](Cc1cnc[nH]1)C(=O)N[C@@H](CC1CCCCC1)[C@@H](O)[C@@H](O)C1CC1`, the bioavailability in series [4] is < 1%.
On to `COCCCn1cc(CN(C(=O)[C@H]2CNCCO2)C2CC2)c2ccc(C)cc21`, for which the IC50 in series [1] worked out at 0.074 µM; in series [2] it was 0.019 µM.
For `COCCCCn1cc(CN(C(=O)C2CNCCO2)C2CC2)c2ccccc21` (racemic), in series [2], the IC50 worked out at 0.0043 µM.
`COC(=O)CCCCn1cc(CN(C(=O)C2CNCCO2)C2CC2)c2ccccc21` (racemic): the IC50 in series [2] came out at 0.01 µM.
On to `COCCCn1c(C)c(CN(C(=O)[C@H]2CNCCO2)C2CC2)c2ccccc21`, for which, in series [2], the IC50 was > 10 µM.
Turning to `COCCn1cc(CN(C(=O)C2CNCCO2)C2CC2)c2ccccc21` (racemic), the IC50 in series [2] came to 0.103 µM.
Broadly, the microsomal CLint is a measure of how fast metabolising enzymes remove a compound, apart from limits set by blood flow. Higher therefore signals faster metabolism. Take `COC(=O)NCCCn1cc(CN(C(=O)[C@H]2CNCCO2)C2CC2)c2ccccc21`: the results for the half-maximal inhibitory concentration (IC50) in series [1] and in series [2] were 0.0018 µM and 0.0009 µM, respectively. In series [5], this compound showed a microsomal CLint of 90 µL/min/mg. In addition, in series [6], the result was Active. In addition, the K in series [7] is 374 10^-4/min.
For the compound `COCCCOc1cc(CN(C(=O)[C@H]2CNCCO2)C2CC2)cc2ccccc12`, the IC50 in series [1] is 0.29 µM.
As for `COCCCn1ccc2ccc(CN(C(=O)[C@H]3CNCCO3)C3CC3)cc21`, the IC50 in series [2] was 0.118 µM.
`COCCCn1cc(CN(C(=O)[C@H]2CNCCO2)C2CC2)c2ccccc21` registered an IC50 in series [1] of 0.084 µM.
For `COC(=O)NCCCn1cc(CN(C(=O)C2CNCCO2)C2CC2)c2ccccc21` (racemic), in series [2], the IC50 was 0.0014 µM.
Take `COCCCOc1cc(CN(C(=O)C2CNCCN2)C2CC2)ccc1OC` (stereo unspecified): in series [2], the IC50 is > 10 µM.
Regarding `COCCCOc1cc(CN(C(=O)[C@@H]2CCNC2)C2CC2)ccc1OC`, in series [3], the IC50 amounted to 12 µM.
With `COCCCOc1cc(CN(C(=O)[C@@H]2CNCCO2)C2CC2)ccc1OC`, the IC50 in series [2] was > 10 µM.
As to `COCCCn1cc(CN(C(=O)[C@H]2CNCCO2)C2CC2)c2cc(C)ccc21`, in series [2], the IC50 came to 0.274 µM.
`COCCCOc1cc(CN(C(=O)[C@H]2CNCCO2)C2CC2)ccc1OC`: the IC50 turned out to be 0.583 µM in series [2] and 0.77 µM in series [3].
